Article PMC12034384 (ImmunoHorizons, 2025)

Legend:
Jurkat = test: Cytotoxicity of peptides; type: cell-based, human; details: Fig. S1; concentrations up to 100 μM
STAP-1–ITK interaction = test: Coimmunoprecipitation, STAP-1–ITK interaction; type: binding, human; details: Fig. 2G
Jurkat cells = test: IL-2 production after anti-CD3/anti-CD28 stimulation, ELISA; type: cell-based, human; details: 30 min preincubation, immobilized anti-CD3 (3 μg/ml)/anti-CD28 (1 μg/ml) 48 h, n = 4
Method in brief: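 Jurkat cells were kept in RPMI 1640 with 10% FBS and 50 μM 2-mercaptoethanol. They were preincubated 30 min with test peptide or control peptide, then stimulated 48 h on immobilized anti-human CD3 (OKT3, 3 μg/ml) plus anti-CD28 (CD28.8, 1 μg/ml). Human IL-2 in supernatant was measured by ELISA. Mean ± SEM of 4 independent experiments, Sidak's test.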

[1] = cited from earlier work
mice = test: Tolerability in treated mice; type: in vivo; details: within the effective concentration range; data not shown
EAE mice = test: Experimental autoimmune encephalomyelitis; type: in vivo, C57BL/6 mice
[2] = test system: HeLa human epithelial-like cells; test: Spontaneous proliferation of HeLa cells; type: cell-based
[3] = test system: Ramos human B lymphoma cells; test: Spontaneous proliferation of Ramos cells; type: cell-based
murine CD4+ T cells = test: IL-2 production of murine CD4+ T cells after anti-CD3/anti-CD28, ELISA; type: cell-based; details: 30 min preincubation, anti-CD3/anti-CD28 48 h, n = 4
Method in brief: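 CD4⁺ T cells were purified from mouse spleen with a CD4⁺ isolation kit and cultured in RPMI 1640, 10% FBS, 50 μM 2-mercaptoethanol. After 30 min preincubation with test or control peptide, cells were stimulated 48 h on immobilized anti-mouse CD3 (145-2C11, 3 μg/ml) plus anti-CD28 (PV-1, 1 μg/ml). Mouse IL-2 in supernatant was measured by ELISA. Mean ± SEM, n = 4 independent experiments, Sidak's test.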

EL-4 cells = test: Spontaneous proliferation of EL-4 cells; type: cell-based, murine; details: 30 min preincubation, WST-8, n = 3
Method in brief: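 Murine EL-4 T lymphoma cells were grown in RPMI 1640 with 10% FBS and 50 μM 2-mercaptoethanol without stimulation. They were preincubated 30 min with test or control peptide, and spontaneous proliferation was read with WST-8 reagent. Mean ± SEM of 3 independent experiments; Sidak's multiple comparisons.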

murine B cells = test: IgM-mediated IL-6 and IL-10 production in murine B cells; type: cell-based; details: compared with iCont-treated B cells
[4] = EAE mice, 40 µg/mouse i.v., vs iCont, n = 5
[5] = EAE mice, day 14 after MOG immunization, vs iCont, n = 10 to 12
[6] = EAE mice, day 14 after MOG immunization, vs iCont, n = 10 to 14

RRRRRRRRGGDLTCLTEQNSTEKNCAKFTL [N73-92]
cytotoxicity (Jurkat): high cytotoxicity at the concentration of 100 μM

RRRRRRRRGGEYEHYWTELRGTTLFFYTD [N41-59]
cytotoxicity (Jurkat): did not show significant cytotoxicity up to the concentration of 100 μM

RRRRRRRRGGPLYFEGFLLIKRSGYREYE [N26-43]
cytotoxicity (Jurkat): high cytotoxicity from the concentration of 3 μM

RRRRRRRRGGRRIFQERLKITALPLYFEGF [N12-31]
cytotoxicity (Jurkat): high cytotoxicity from the concentration of 3 μM

RRRRRRRRGGTDKKSIIYVDKLDIVDLTCL [N58-77]
cytotoxicity (Jurkat): high cytotoxicity from the concentration of 3 μM

RRRRRRRRGGTTLFF [iSP1]
STAP-1–ITK interaction (STAP-1–ITK interaction): suppressed | IL-2 production following TCR stimulation (Jurkat cells): suppressed by iSP1 treatment in a concentration-dependent manner | stability of cell-penetrating R8 sequence in vivo [1]: unstable and easy to dissociate in vivo | abnormal phenotypes in treated mice (mice): did not show any abnormal phenotypes | area under the curve of EAE clinical score (EAE mice; 40 µg/mouse i.v. every other day, days 8–20, vs iCont, n = 20): significantly lower | demyelination in spinal cord (Luxol Fast Blue staining) (EAE mice; [4]): suppressed | immune cell infiltration in spinal cord (H&E staining) (EAE mice; [4]): suppressed | frequency of Th1 cells (IFN-γ expressing) among CD4+ cells in CNS (EAE mice; [5]): significantly lower | frequency of Th17 cells (IL-17 expressing) among CD4+ cells in CNS (EAE mice; [5]): significantly lower | absolute number of Th1 cells (IFN-γ expressing CD4+ T cells) in CNS (EAE mice; [6]): significantly lower | absolute number of Th17 cells (IL-17 expressing CD4+ T cells) in CNS (EAE mice; [6]): significantly lower | spontaneous proliferation [2]: did not inhibit | spontaneous proliferation [3]: did not inhibit | IL-2 production upon TCR stimulation (murine CD4+ T cells): inhibited in CD4^+ T cells | spontaneous cell proliferation (EL-4 cells): exhibited suppressed cell proliferation | IgM-mediated IL-6 production (murine B cells): no inhibition | IgM-mediated IL-10 production (murine B cells): no inhibition
